Experimental data pooled from the literature.
Lines come from different studies, so protocols differ.
Target: Serine/threonine-protein kinase D2 (PRKD2, Homo sapiens, UniProt Q9BZL6)
Sequence (Q9BZL6 1-878, as in one of the studies): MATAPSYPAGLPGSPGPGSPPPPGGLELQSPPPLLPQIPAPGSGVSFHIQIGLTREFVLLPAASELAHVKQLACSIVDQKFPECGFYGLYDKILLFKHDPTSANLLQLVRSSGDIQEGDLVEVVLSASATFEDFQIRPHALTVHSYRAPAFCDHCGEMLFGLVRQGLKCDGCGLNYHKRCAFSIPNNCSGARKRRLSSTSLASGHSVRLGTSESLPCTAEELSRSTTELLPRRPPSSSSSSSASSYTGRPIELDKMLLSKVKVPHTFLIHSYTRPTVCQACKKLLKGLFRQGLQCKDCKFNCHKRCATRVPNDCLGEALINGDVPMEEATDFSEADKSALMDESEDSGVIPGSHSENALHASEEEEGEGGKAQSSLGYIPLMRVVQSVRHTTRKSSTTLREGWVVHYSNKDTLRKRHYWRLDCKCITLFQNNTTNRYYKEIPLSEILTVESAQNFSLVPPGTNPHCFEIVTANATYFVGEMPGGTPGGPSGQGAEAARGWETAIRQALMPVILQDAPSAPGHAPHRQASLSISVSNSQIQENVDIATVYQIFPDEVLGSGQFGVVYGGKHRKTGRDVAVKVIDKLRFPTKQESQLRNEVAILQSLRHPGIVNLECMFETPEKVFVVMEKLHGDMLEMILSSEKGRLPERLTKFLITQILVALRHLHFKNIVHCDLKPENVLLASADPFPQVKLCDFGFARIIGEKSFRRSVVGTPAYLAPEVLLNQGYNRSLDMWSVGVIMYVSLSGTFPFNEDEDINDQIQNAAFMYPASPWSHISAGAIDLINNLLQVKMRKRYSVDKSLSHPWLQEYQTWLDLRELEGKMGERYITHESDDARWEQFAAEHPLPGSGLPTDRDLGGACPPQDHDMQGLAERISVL

| Compound | test | conditions | quantity | result |
| --- | --- | --- | --- | --- |
| Cc1nn(C)cc1-c1nc2c(N3CCN(Cc4ccc(Cl)cc4)CC3)c(Cl)cnc2[nH]1 | binding, competition with immobilised ligand | 1 µM | remaining binding | 100% |
| O=c1[nH]c2ccccc2n1C1CCN(Cc2ccc(-c3[nH]c4cc5ncnc5cc4nc3-c3ccccc3)cc2)CC1 | cell-free assay | 0.5 µM | remaining signal | 109% |
| Cn1cc(-c2cc(F)cc(N3CCn4c(cc5c4CCCC5)C3=O)c2CO)cc(Nc2ccc(N3CCN(C4COC4)CC3)cn2)c1=O | enzyme activity, inhibitor | 0.1 µM | inhibition | 11% |
| COc1cc(Nc2ncc(F)c(Nc3ccc4c(n3)NC(=O)C(C)(C)O4)n2)cc(OC)c1OC | binding | 10 µM | inhibition | 0% |
| COc1ncccc1-c1cnn2ccc(N3CCN(C(=O)OC(C)C)CC3)nc12 | binding, competition with immobilised ligand | 1 µM | remaining binding | 100% |
| Cn1cncc1[C@](O)(COc1ccc(C#N)cc1-c1ccc(OC(F)(F)F)cc1)c1ccc(C#N)cc1 | cell-free assay, competition with immobilised ligand | 1 µM | remaining binding | 84% |
| Nc1ncc(-c2nc(N3CCOCC3)nc(N3CCOCC3)n2)c(C(F)F)n1 | binding, competition with immobilised ligand | 10 µM | remaining binding | 99% |
| Cn1cc(-c2cccc(N3CCc4c(sc5c4CC(C)(C)C5)C3=O)c2CO)cc(Nc2ccncn2)c1=O | enzyme activity, inhibitor | 1 µM | inhibition | 0% |
| CC(C)(C)c1cc(C=C(C#N)C#N)cc(Br)c1O | enzyme activity, inhibitor | 0.5 µM | remaining activity | 108% |
